ChEMBL document CHEMBL3588785 (J Med Chem, 2015)
≈ marks a conversion by molar mass, not a printed value. Calls of active or inactive are those of the source. The calls are words filed in the database; no cut-off is given here.

How the values were obtained:
[1] = system: A-375; experiment: Antiproliferative activity against human A375 cells harboring B-RAF V600E mutant after 72 hrs by Cellomics ArrayScanTM VTI imaging analysis; assay type: functional, cell-based; details: A-375, 72 h
[2] = 1-Octanol-aqueous phosphate buffer partition coefficient, logD of the compound at pH 7.4; assay type: physicochemical
Outline: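 Partition of compound between 1-octanol and aqueous phosphate buffer, pH 7.4; reported as distribution coefficient.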

[3] = Solubility of the compound in aqueous phosphate buffer at 25 degC at pH 7.4 after 24 hrs; assay type: physicochemical
[4] = organism: Homo sapiens; experiment: Selectivity for ERK (unknown origin) over CDK7 (unknown origin) at 1 uM
Outline: (§1)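 Panel of 125 kinases screened with compound at 1 µM; kinases inhibited above 75% were recorded.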

[5] = organism: Homo sapiens; experiment: Selectivity for ERK (unknown origin) over MET (unknown origin) at 1 uM; outline: as §1
[6] = organism: Homo sapiens; experiment: Selectivity for ERK (unknown origin) over FAK (unknown origin) at 1 uM; outline: as §1
[7] = target: T1, Mitogen-activated protein kinase 1 (Homo sapiens, UniProt P28482); experiment: Inhibition of MEK U911-activated ERK2 (unknown origin) using Erktide as substrate preincubated with enzyme for 20 mins prior to substrate addition by RapidFire Mass Spectrometry in presence of ATP at Km concentration
[8] = target: T1, Mitogen-activated protein kinase 1; experiment: Inhibition of MEK U911-activated ERK2 (unknown origin) using Erktide as substrate preincubated with enzyme for 20 mins prior to substrate addition by RapidFire Mass Spectrometry in presence of ATP at higher concentration
[9] = target: T1, Mitogen-activated protein kinase 1; experiment: Inhibition of ERK2 in human A375 cells harboring B-RAF V600E mutant assessed as decrease in phospho-ERK2 level after 2 hrs by Cellomics ArrayScanTM VTI imaging analysis; assay type: cell-based, A-375
[10] = target: T2, Mitogen-activated protein kinase; ERK1/ERK2 (Homo sapiens, UniProt P27361+P28482); experiment: Inhibition of ERK1/2 in human A375 cells harboring B-RAF V600E mutant assessed as decrease in phospho-RSK level after 2 hrs by Cellomics ArrayScanTM VTI imaging analysis; assay type: cell-based; details: a-375
[11] = target: Dual specificity mitogen-activated protein kinase kinase 1 (Homo sapiens, UniProt Q02750); experiment: Inhibition of MEK1 (unknown origin) autophosphorylation incubated with enzyme for 20 mins prior to ATP addition by ADP Glo kinase assay in presence of ATP at Km concentration
Sequence of Dual specificity mitogen-activated protein kinase kinase 1 (Q02750 whole entry): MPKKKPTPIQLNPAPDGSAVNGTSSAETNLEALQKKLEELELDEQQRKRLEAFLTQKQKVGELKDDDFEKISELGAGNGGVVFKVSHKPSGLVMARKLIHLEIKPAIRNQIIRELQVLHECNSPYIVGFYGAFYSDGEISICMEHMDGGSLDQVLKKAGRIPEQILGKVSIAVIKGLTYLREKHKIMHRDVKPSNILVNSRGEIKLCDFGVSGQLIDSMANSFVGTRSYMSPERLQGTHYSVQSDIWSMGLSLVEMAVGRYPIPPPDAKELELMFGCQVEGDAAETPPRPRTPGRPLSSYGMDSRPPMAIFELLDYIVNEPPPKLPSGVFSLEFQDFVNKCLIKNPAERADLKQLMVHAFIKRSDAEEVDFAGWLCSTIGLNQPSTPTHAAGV

[12] = organism: Homo sapiens; experiment: Selectivity for ERK (unknown origin) over C-RAF (unknown origin) at 1 uM; outline: as §1
[13] = organism: Homo sapiens; experiment: Selectivity for ERK (unknown origin) over DYRK2 (unknown origin) at 1 uM; outline: as §1
[14] = Intrinsic clearance in human liver microsomes; assay type: ADME; details: read-out: CLH
[15] = system: Hepatocyte; experiment: Intrinsic clearance in rat hepatocytes; assay type: ADME, cell-based
[16] = organism: Homo sapiens; experiment: Selectivity for ERK (unknown origin) over MEK1 (unknown origin) at 1 uM; outline: as §1
[17] = organism: Homo sapiens; experiment: Selectivity for ERK (unknown origin) over FLT1 (unknown origin) at 1 uM; outline: as §1
[18] = target: T1, Mitogen-activated protein kinase 1; experiment: Covalent binding to ERK2 (unknown origin) after 2 hrs by mass spectrometry
Outline: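 ERK2 protein incubated with compound at 3-fold molar excess over protein, room temperature, 2 hours; sample diluted 10-fold and loaded immediately for intact-mass MS.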

[19] = GSH reactivity assessed as half life
[20] = Stability in pH 7.4 buffer assessed as drug hydrolysis; assay type: physicochemical
Outline: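 Compound held in pH 7.4 buffer alone at 37 °C, monitored over 11 hrs for hydrolysis.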

[21] = Stability to hydrolysis in pH 7.4 buffer measured over 11 hrs at 37 degC
[22] = organism: Homo sapiens; experiment: Selectivity for ERK (unknown origin) over AUR-B (unknown origin) at 1 uM; outline: as §1
[23] = organism: Homo sapiens; experiment: Selectivity for ERK (unknown origin) over AUR-C (unknown origin) at 1 uM; outline: as §1
[24] = organism: Homo sapiens; experiment: Selectivity for ERK (unknown origin) over SRC (unknown origin) at 1 uM; outline: as §1
[25] = Clearance in mouse hepatocytes measured per 10^6 cells; assay type: ADME, cell-based, Hepatocyte; details: read-out: CLH
[26] = AUC (0 to t) in mouse at 100 mg/kg, po; assay type: ADME, organism-based; details: in vivo
[27] = organism: Homo sapiens; experiment: Selectivity for ERK (unknown origin) over TRKA (unknown origin) at 1 uM; outline: as §1
[28] = organism: Homo sapiens; experiment: Selectivity for ERK (unknown origin) over AXL (unknown origin) at 1 uM; outline: as §1
[29] = organism: Homo sapiens; experiment: Selectivity for ERK (unknown origin) over CDK1 (unknown origin) at 1 uM; outline: as §1
[30] = organism: Homo sapiens; experiment: Selectivity for ERK (unknown origin) over IGF-1R (unknown origin) at 1 uM; outline: as §1
[31] = organism: Homo sapiens; experiment: Selectivity for ERK (unknown origin) over IR (unknown origin) at 1 uM; outline: as §1
[32] = target: Mitogen-activated protein kinase 3 (Mus musculus) (UniProt Q63844); experiment: Binding affinity to ERK1 in mouse fibroblasts assessed as half-life
Sequence of Mitogen-activated protein kinase 3 (Mus musculus) (Q63844 whole entry): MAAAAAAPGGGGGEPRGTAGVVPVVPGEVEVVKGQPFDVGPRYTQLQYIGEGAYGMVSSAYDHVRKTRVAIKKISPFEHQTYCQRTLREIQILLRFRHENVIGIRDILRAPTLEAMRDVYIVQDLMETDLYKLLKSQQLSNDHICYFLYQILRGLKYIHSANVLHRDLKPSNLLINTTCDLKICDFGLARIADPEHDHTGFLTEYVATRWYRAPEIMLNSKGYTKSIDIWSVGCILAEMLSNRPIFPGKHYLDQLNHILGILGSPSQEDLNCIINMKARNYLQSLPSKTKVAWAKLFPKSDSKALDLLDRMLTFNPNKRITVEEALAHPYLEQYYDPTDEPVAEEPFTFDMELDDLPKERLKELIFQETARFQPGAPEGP

[33] = target: T2, Mitogen-activated protein kinase; ERK1/ERK2; details: Calu-6, 500 nM
[34] = target: Mitogen-activated protein kinase 1 (Mus musculus) (UniProt P63085)
Sequence of Mitogen-activated protein kinase 1 (Mus musculus) (P63085 whole entry): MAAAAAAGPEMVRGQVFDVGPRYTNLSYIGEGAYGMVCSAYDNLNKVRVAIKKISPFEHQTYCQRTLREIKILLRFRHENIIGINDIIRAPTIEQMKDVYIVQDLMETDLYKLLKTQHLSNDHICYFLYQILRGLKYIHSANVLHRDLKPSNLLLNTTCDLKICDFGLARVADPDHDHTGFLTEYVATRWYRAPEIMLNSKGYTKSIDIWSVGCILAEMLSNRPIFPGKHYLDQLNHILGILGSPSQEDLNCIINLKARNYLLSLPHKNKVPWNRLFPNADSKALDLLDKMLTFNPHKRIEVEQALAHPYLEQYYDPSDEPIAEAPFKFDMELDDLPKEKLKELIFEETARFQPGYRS

| Structure (SMILES) | IC50 [1] | logD [2] | solubility at 24 h [3] | IC50 [7] | IC50 [8] | IC50 [9] | IC50 [10] | IC50 [11] | Selectivity ratio [12] | microsomal CLint [14] | CLH [15] | Selectivity ratio [16] | other results |
| --- | --- | --- | --- | --- | --- | --- | --- | --- | --- | --- | --- | --- | --- |
| O=C(Nc1ccc2[nH]nc(-c3ccncc3)c2c1)[C@@H]1CCN(CC(=O)N2CCN(c3ccc(-c4ncccn4)cc3)CC2)C1 | 70 nM | 3.2 | < 2.1 µM |  |  |  |  |  |  |  |  |  |  |
| CNC(=O)c1ccc(F)cc1Nc1cc(NC2CCOCC2)ncc1C(F)(F)F | 3400 nM | 3.4 | 8.8 µM (≈ 3.63 µg/mL) | 40 nM | 380 nM | 2100 nM | 2400 nM | > 10000 nM | 4 |  |  |  | Selectivity ratio [4]: 4; Selectivity ratio [5]: 4; Selectivity ratio [6]: 4 |
| C=CC(=O)Nc1ccccc1Nc1nc(N[C@H]2CC[C@H](N(C)C)CC2)ncc1Cl | 120 nM | 0.9 | 770 µM (≈ 320 µg/mL) | 85 nM | 90 nM | 72 nM | 200 nM | > 10000 nM | 4 | < 3 µL/min/mg | 25 µL/min/mg | 4 | Selectivity ratio [13]: 4; Selectivity ratio [17]: 4 |
| CCS(=O)(=O)N1CCc2cnc(NC3CCOCC3)nc2C1 |  |  |  | 9000 nM | > 10000 nM | 10000 nM | > 30000 nM |  |  |  |  |  |  |
| CC(C)Nc1cc(-c2c[nH]c(C(=O)N[C@H](CO)c3cccc(Cl)c3)c2)c(Cl)cn1 [ULIXERTINIB] | 180 nM | > 4 | 8.5 µM (≈ 3.68 µg/mL) |  |  |  |  |  |  |  |  |  |  |
| C=CC(=O)Nc1ccccc1Nc1nc(NC2CCOCC2)ncc1C | 470 nM | 2 | 170 µM (≈ 60.1 µg/mL) | 77 nM | 88 nM | 170 nM | 740 nM | > 10000 nM | 2 | 13 µL/min/mg | 59 µL/min/mg | 2 |  |
| CNC(=O)c1ccccc1Nc1cc(NC2CCOCC2)ncc1Cl |  | 2.8 | 290 µM (≈ 105 µg/mL) | 260 nM |  | 7500 nM | 10000 nM | > 10000 nM |  |  |  |  |  |
| C=CS(=O)(=O)N1CCc2cnc(NC3CCOCC3)nc2C1 |  | 1 | 760 µM (≈ 247 µg/mL) | 370 nM | 220 nM | 240 nM | 1100 nM | > 10000 nM | 2 |  |  | 2 | Activity [18]: Active; T1/2 [19]: 0.257 h; Stability [20]: Stable; Stability [21]: Stable |
| C=CC(=O)Nc1ccccc1Nc1nc(NC2CCOCC2)ncc1Cl | 57 nM | 2.7 | 46 µM (≈ 17.2 µg/mL) | 8.5 nM | 5.4 nM | 19 nM | 69 nM | > 10000 nM | 4 | 67 µL/min/mg | 200 µL/min/mg |  | Activity [18]: Active; T1/2 [19]: 2.53 h; Stability [20]: Stable; Selectivity ratio [22]: 4; Selectivity ratio [23]: 4; Selectivity ratio [17]: 4 |
| C=CC(=O)Nc1ccccc1Nc1nc(Nc2ccnn2C)ncc1C | 240 nM | 2.1 | 990 µM (≈ 346 µg/mL) | 39 nM | 47 nM | 66 nM | 280 nM | 260 nM |  | 19 µL/min/mg | 33 µL/min/mg |  |  |
| COc1cc(O)c2c(c1)/C=C/C[C@H](O)[C@@H](O)C(=O)/C=C/C[C@H](C)OC2=O | 4100 nM | 1.6 | 47 µM (≈ 17 µg/mL) | 5100 nM | 3700 nM | 1600 nM | 5700 nM | 3400 nM |  |  |  |  |  |
| C=CC(=O)Nc1ccccc1Nc1nc(NC2CCOCC2)ncc1C(F)(F)F | 53 nM | 2.9 | 59 µM (≈ 24 µg/mL) | 6.9 nM | 8.5 nM | 22 nM | 65 nM | > 10000 nM | 6 | 38 µL/min/mg | 270 µL/min/mg | 6 | Selectivity ratio [4]: 6; Selectivity ratio [24]: 6; hepatocyte CLint [25]: 143 µL/min/1e6 cells; AUC(0-t) [26]: 21 µM·h; Selectivity ratio [22]: 6; Selectivity ratio [23]: 6 |
| CCC(=O)Nc1ccccc1Nc1nc(NC2CCOCC2)ncc1Cl | 6600 nM |  |  | 480 nM | 4000 nM | > 30000 nM | > 30000 nM |  |  |  |  |  |  |
| C=CS(=O)(=O)Nc1ccc2[nH]nc(-c3ccncc3)c2c1 | 1300 nM | 2.2 | 7 µM (≈ 2.1 µg/mL) | 7.5 nM | 17 nM | 120 nM | 470 nM | > 10000 nM | 8 |  |  |  | Activity [18]: Active; Selectivity ratio [22]: 8; Selectivity ratio [23]: 8; Selectivity ratio [17]: 8; Selectivity ratio [27]: 8 |
| C=CC(=O)Nc1ccccc1Nc1nc(Nc2ccnn2C)ncc1Cl | 91 nM | 2.4 | 520 µM (≈ 192 µg/mL) | 9.9 nM | 13 nM | 48 nM | 120 nM | 120 nM | 7 | 42 µL/min/mg | 120 µL/min/mg | 7 | Selectivity ratio [6]: 7; Selectivity ratio [22]: 7; Selectivity ratio [23]: 7; Selectivity ratio [17]: 7 |
| CNC(=O)c1ccc(F)cc1Nc1cc(Nc2cc(C)nn2C)ncc1C(F)(F)F | 1400 nM | 3.8 | 15 µM (≈ 6.34 µg/mL) | 44 nM | 340 nM | 8700 nM | 5100 nM | > 10000 nM |  |  |  |  | Selectivity ratio [28]: 10; Selectivity ratio [29]: 10; Selectivity ratio [4]: 10; Selectivity ratio [30]: 10; Selectivity ratio [31]: 10; Selectivity ratio [5]: 10; Selectivity ratio [6]: 10; Selectivity ratio [22]: 10; Selectivity ratio [23]: 10; Selectivity ratio [27]: 10 |
| CCS(=O)(=O)Nc1ccc2[nH]nc(-c3ccncc3)c2c1 | > 30000 nM |  |  | 280 nM | 1800 nM | 10000 nM | > 30000 nM |  |  |  |  |  |  |
| C=CC(=O)Nc1ccccc1Nc1cc(NC2CCOCC2)ncc1Cl | 680 nM | 2.5 | 40 µM (≈ 14.9 µg/mL) | 42 nM | 60 nM | 120 nM | 400 nM | > 10000 nM | 2 | 24 µL/min/mg | 270 µL/min/mg | 2 |  |
| C=CC(=O)Nc1cnccc1Nc1nc(NC2CCOCC2)ncc1Cl | 41 nM | 2.3 | 150 µM (≈ 56.2 µg/mL) | 3.1 nM | 3 nM | 6.7 nM | 28 nM | > 10000 nM | 2 | 13 µL/min/mg | > 250 µL/min/mg | 2 | T1/2 [19]: 0.7 h; Stability [20]: Stable; T1/2 [32]: 120 h; inhibition [33]: Active; T1/2 [34]: 54 h |
| C=CS(=O)(=O)N1CCc2[nH]nc(-c3ccnc(C)c3)c2C1 | 1400 nM | 1.6 | 300 µM (≈ 91.3 µg/mL) | 74 nM | 110 nM | 380 nM | 1000 nM | 4900 nM | 5 |  |  | 5 | Selectivity ratio [17]: 5 |
